Measured values: ChEMBL document CHEMBL1124456, “Synthesis and structure-activity relationship of substituted tetrahydro- and hexahydro-1,2-benzisothiazol-3-one 1,1-dioxides and thiadiazinones: potential anxiolytic agents” (J Med Chem, 1989)

Experiments:
[1] = species on record: Rattus norvegicus; assay: Anti-psychotic activity from the ability to block discrete trial conditioned avoidance response (CAR) of rats.; type: functional
Summary of the method: (§1)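 Discrete-trial conditioned avoidance in male CD rats kept at about 400–450 g body weight. Dosing was ip or po, 30 min before testing, with at least five rats per dose (20 or 40 mg/kg, or a dose range). Computer recorded intertrial, avoidance and escape responses and no-response trials. Avoidance-block trials were taken as % of total trials, with control avoidance set at 100%. AB50 came from a least-squares dose-effect regression line.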

[2] = molecular target: T1, 5-hydroxytryptamine receptor 1A (Rattus norvegicus) (UniProt P19327); assay: In vitro ability to inhibit [3H]8-OH-DPAT binding to 5-hydroxytryptamine 1A receptor of rat hippocampus at 1 uM; type: tissue-based
T1 sequence (whole entry): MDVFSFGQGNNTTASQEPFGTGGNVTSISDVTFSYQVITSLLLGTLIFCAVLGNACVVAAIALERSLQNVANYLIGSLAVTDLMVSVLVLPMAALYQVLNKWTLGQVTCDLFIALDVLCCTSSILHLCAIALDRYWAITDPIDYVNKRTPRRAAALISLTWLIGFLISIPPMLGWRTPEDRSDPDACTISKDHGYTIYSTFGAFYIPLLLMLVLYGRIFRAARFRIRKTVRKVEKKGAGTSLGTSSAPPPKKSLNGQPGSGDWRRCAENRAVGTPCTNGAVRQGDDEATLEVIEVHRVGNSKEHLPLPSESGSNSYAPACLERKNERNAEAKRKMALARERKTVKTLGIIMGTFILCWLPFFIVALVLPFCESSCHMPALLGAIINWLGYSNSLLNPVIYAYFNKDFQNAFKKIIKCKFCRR

[3] = molecular target: D(2) dopamine receptor (Rattus norvegicus) (UniProt P61169); assay: Inhibition of [3H]-spiperone binding to dopamine receptor D2 of rat limbic structures at 1 uM.; conditions: Limbic system
[4] = molecular target: D(2) dopamine receptor (Rattus norvegicus) (UniProt P61169); assay: Inhibition of [3H]spiperone binding to Dopamine receptor D2 of rat limbic structures; type: tissue-based; parameters: concentration or dose not given beside the values; conditions: Limbic system, concentration not given here
[5] = molecular target: T1, 5-hydroxytryptamine receptor 1A (Rattus norvegicus); assay: In vitro ability to inhibit [3H]-8-OH-DPAT binding to 5-hydroxytryptamine 1A receptor of rat hippocampus at 1 uM; type: tissue-based
[6] = system: Rattus norvegicus; assay: Compound was tested for antagonism of apomorphine-induced climbing behavior, after intraperitoneal dosing.; type: functional; conditions: ip
[7] = system: Rattus norvegicus; assay: Compound was tested for antagonism of apomorphine-induced stereotyped behavior, after intraperitoneal dosing.; type: functional; conditions: ip
Summary of the method: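 High-dose apomorphine-induced stereotyped behavior procedure. Test agents were given ip at doses up to 60 mg/kg.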

[8] = molecular target: T1, 5-hydroxytryptamine receptor 1A (Rattus norvegicus); assay: In vitro ability to inhibit [3H]-8-OH-DPAT binding to 5-hydroxytryptamine 1A receptor of rat hippocampus.; type: tissue-based; conditions: concentration not given here
[9] = molecular target: T2, 5-hydroxytryptamine receptor 1A (Rattus norvegicus, UniProt P19327); assay: In vitro ability to inhibit [3H]8-OH-DPAT binding to 5-hydroxytryptamine 1A receptor of rat hippocampus and value ranges from 27 - 42; type: tissue-based
T2 sequence (P19327 whole entry): T1 sequence (whole entry)

[10] = system: Rattus norvegicus; assay: Compound was tested for antagonism of apomorphine-induced climbing behavior, after intraperitoneal dosing; 1.29-27.21; type: functional; conditions: ip
[11] = species on record: Rattus norvegicus; assay: Anti psychotic activity was evaluated from the ability to block discrete trial conditioned avoidance response (CAR) of rats and the value ranges from 32-61; type: functional; summary of the method: as §1
[12] = molecular target: T2, 5-hydroxytryptamine receptor 1A; assay: In vitro ability to inhibit [3H]8-OH-DPAT binding to 5-hydroxytryptamine 1A receptor of rat hippocampus and the value ranges from 25 - 84; type: tissue-based

Chain of D(2) dopamine receptor (Rattus norvegicus) (P61169 whole entry): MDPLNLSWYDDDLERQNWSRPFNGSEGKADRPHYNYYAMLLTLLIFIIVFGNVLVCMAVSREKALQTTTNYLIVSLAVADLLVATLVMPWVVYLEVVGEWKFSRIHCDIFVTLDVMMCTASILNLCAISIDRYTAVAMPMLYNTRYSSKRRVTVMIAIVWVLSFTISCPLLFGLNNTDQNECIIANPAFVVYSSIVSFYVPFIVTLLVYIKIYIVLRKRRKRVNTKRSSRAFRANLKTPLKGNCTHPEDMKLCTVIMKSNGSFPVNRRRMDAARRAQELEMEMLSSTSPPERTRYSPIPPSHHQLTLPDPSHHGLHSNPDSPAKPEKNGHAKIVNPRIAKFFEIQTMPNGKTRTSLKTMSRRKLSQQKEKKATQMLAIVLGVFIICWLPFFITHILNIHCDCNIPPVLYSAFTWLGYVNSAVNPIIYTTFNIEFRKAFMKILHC

SMILES	AB50 [1] [mg/kg]	inhibition [4] [%]	other results
Cl.Cl.O=c1c2ccccc2[s+]([O-])n1CCCCN1CCN(c2ncccn2)CC1 (centres undefined)	40		inhibition [2]: 43%; inhibition [3]: 3%
Cl.O=C1C2C3CCC(CC3)C2S(=O)(=O)N1CCCCC1CCN(c2cncc(Cl)n2)CC1 (centres undefined)	>40	0	inhibition [5]: 7%
Cl.O=C1C2C3C=CC(CC3)C2S(=O)(=O)N1CCCCc1ccncc1 (centres undefined)	>40	0	inhibition [2]: 35%
Cl.O=C1c2cscc2S(=O)(=O)N1CCCCN1CCN(c2cncc(Cl)n2)CC1	>40		
Cl.Cl.O=C1C2C3CCC(O3)C2S(=O)(=O)N1CCCCN1CCN(c2ncccn2)CC1 (centres undefined)	>40		inhibition [3]: 0%; ED50 [6]: 16 mg/kg; ED50 [7]: 34 mg/kg
Cl.Cl.O=C1N(CCCCN2CCN(c3ncccn3)CC2)S(=O)(=O)NC12CCCCC2	40		
Cl.Cl.Cl.O=C1c2cscc2S(=O)(=O)N1CCCCN1CCN(c2ccc(Cl)nn2)CC1	>40		
Cl.Cl.O=C1c2cscc2S(=O)(=O)N1CCCCN1CCN(c2ncccn2)CC1	>20		
Cl.Cl.O=C1C2C3C=CC(C4CC34)C2S(=O)(=O)N1CCCCN1CCN(c2ncccn2)CC1 (centres undefined)	40		
Cl.O=C1c2ccccc2S(=O)(=O)N1CCCCN1CCN(c2cncc(Cl)n2)CC1	40	6	
Cl.Cn1nnnc1N1CCN(CCCCN2C(=O)c3ccccc3S2(=O)=O)CC1	40		inhibition [8]: 52%; inhibition [3]: 14%
Cl.Cl.Cl.O=C1C2C3C=CC(C3)C2S(=O)(=O)N1CCCCN1CCN(c2ccc(Cl)nn2)CC1 (centres undefined)	>40	3	
Cl.Cl.Cl.O=C1C2C3CCC(O3)C2S(=O)(=O)N1CCCCN1CCN(c2cccc(Cl)c2)CC1 (centres undefined)	40		Ki [9]: 34 nM; inhibition [3]: 55%
CC1CC(=O)N(CCCCN2CCN(c3cncc(Cl)n3)CC2)S(=O)(=O)N1.Cl.Cl.Cl (centres undefined)	32	4	inhibition [5]: 61%
CC1=C(C)CC2C(C1)C(=O)N(CCCCN1CCN(c3ncccn3)CC1)S2(=O)=O.Cl.Cl (centres undefined)	40	21	
Cl.O=c1c2ccccc2[s+]([O-])n1CCCCN1CCN(c2cncc(Cl)n2)CC1 (centres undefined)	40	0	inhibition [5]: 44%
Cl.Cl.Cl.O=C1C2C3CCC(C3)C2S(=O)(=O)N1CCCCN1CCN(c2cccc(Cl)c2)CC1 (centres undefined)		98	ED50 [10]: 16 mg/kg; ED50 [7]: 34 mg/kg; AB50 [11]: 41 mg/kg; Ki [12]: 45 nM
CC1=C(C)CC2C(C1)C(=O)N(CCCCc1ccncc1)S2(=O)=O.Cl (centres undefined)	>40		inhibition [2]: 8%; inhibition [3]: 56%
